Test results taken from PMC10937897 (Sexual Medicine, 2024).
Structures can show the parent of a compound that is named as a salt. Where two headings read alike, the source gives them in different places. Marks after values point to notes of the source that are not given here.

What was measured:
CYP3A4 = CYP3A4 (Homo sapiens, UniProt P08684); experiment: Preliminary in vitro metabolism study, CYP3A4; type: in vitro ADME; conditions: preliminary previously unreported in vitro study
[1] = type: in vivo, human; conditions: for AUC0-24 / Cmax / T1/2 / Cmin,ss / Cmax,ss: geometric mean (CV%); for Tmax: median (range); for C24: mean (SD)
How it was run: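 Males took 30 or 60 mg oral test compound once daily for 5 days, fasted, 10 per group. Blood (5 mL) was drawn predose and 0.25–24 h postdose on days 1 and 5, and predose on days 3 and 4. Serum (3500 rpm, 10 min, 4 °C; stored –70 °C) was assayed for parent and M1, M5, M12 by LC-MS/MS MRM, linear 0.5–1000 ng/mL. Parameters came from noncompartmental analysis, reported as geometric mean (CV%), Tmax median (range), C24 mean (SD).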

PDE6 = conditions: cited from earlier work
PDE11 = conditions: cited from earlier work
healthy Chinese males = experiment: Safety and tolerability; type: in vivo, human
How it was run: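 Healthy Chinese males aged 22–45 y with BMI 19.0–24.0 kg/m2, 10 per group. They took 30 or 60 mg oral test compound tablets once daily for 5 days after an overnight fast, with standardized diets. Monitoring covered physical and ophthalmologic exams, vital signs, 12-lead ECG and labs (hematology, chemistry, coagulation, urinalysis), with a day-8 follow-up. The investigator graded AEs for severity and drug relationship, coded in MedDRA 20.0.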

CYP2C9 = CYP2C9 (Homo sapiens, UniProt P11712); experiment: Preliminary in vitro metabolism study, CYP2C9; type: in vitro ADME; conditions: preliminary previously unreported in vitro study
Chain of CYP2C9 (P11712 whole entry): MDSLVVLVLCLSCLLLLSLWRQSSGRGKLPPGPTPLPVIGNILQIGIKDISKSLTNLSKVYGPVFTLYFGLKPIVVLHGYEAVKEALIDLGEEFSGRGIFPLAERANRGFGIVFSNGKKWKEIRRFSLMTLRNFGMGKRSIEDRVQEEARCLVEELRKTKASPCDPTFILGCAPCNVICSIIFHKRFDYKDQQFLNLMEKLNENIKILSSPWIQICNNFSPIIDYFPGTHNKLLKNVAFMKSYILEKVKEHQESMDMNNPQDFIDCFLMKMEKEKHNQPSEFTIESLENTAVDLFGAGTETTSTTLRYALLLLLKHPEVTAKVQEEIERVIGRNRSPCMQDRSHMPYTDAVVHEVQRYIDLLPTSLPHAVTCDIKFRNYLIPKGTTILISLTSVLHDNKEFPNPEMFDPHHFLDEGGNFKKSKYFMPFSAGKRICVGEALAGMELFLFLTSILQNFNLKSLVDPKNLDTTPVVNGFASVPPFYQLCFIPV

PDE9 = conditions: cited from earlier work
PDE3 = conditions: cited from earlier work
[2] = 30 mg oral once daily, day 1, serum, n=10
[3] = 30 mg oral once daily, day 5, serum, n=9
[4] = 60 mg oral once daily, day 1, serum, n=10
[5] = 60 mg oral once daily, day 5, serum, n=10
[6] = 30 mg once daily 5 days, n=10, probably or possibly related to the study drug
[7] = 60 mg once daily 5 days, n=10, probably or possibly related to the study drug
[8] = 5-day once-daily doses at 30 and 60 mg

Chain of CYP3A4 (P08684 whole entry): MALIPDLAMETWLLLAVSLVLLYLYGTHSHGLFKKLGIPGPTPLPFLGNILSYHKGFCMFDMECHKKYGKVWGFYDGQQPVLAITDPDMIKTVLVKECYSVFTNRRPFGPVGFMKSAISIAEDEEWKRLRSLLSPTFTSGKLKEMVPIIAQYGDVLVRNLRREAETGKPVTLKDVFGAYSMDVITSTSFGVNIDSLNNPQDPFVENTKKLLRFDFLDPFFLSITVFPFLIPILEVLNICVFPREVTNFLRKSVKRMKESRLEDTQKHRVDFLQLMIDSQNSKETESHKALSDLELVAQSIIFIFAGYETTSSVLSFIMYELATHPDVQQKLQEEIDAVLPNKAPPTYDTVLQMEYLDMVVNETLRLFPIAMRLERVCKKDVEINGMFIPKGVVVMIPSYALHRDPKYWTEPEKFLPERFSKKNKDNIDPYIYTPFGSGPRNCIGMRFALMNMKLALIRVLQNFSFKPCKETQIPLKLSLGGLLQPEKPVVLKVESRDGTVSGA

CCCc1nn(C)c2c(=O)[nH]c(-c3cc(S(=O)(=O)N4C[C@@H](C)N[C@@H](C)C4)ccc3OCC)nc12 [Aildenafil, aildenafil citrate]
involvement of CYP3A4 in the metabolism (CYP3A4): involvement
AUC0-24 [1, 2]: 313.78 (45.3) h·ng/mL
Cmax [1, 2]: 81.03 (45.3) ng/mL
T1/2 [1, 2]: 2.75 (21.2) h
Tmax ([1]; 30 mg oral once daily, day 1, serum): 1.00 (0.50-2.00) h
C24 ([1]; 30 mg oral once daily, day 5, serum concentration at 24 hours): 0.92 (148.0)^b ng/mL
AUC0-24 [1, 3]: 346.23 (51.8)^b h·ng/mL
Cmin,ss [1, 3]: 1.05 (75.7)^b ng/mL
T1/2 [1, 3]: 3.61 (38.1)^b h
Cmax,ss ([1]; 30 mg oral once daily, day 5, serum, n=10): 84.61 (55.9) ng/mL
Tmax ([1]; 30 mg oral once daily, day 5, serum): 0.75 (0.25-2.00) h
C24 ([1]; 60 mg oral once daily, day 1, serum concentration at 24 hours): 1.71 (54.1) ng/mL
AUC0-24 [1, 4]: 963.18 (44.8) h·ng/mL
Cmax [1, 4]: 199.10 (37.8) ng/mL
T1/2 [1, 4]: 3.26 (19.7) h
Tmax ([1]; 60 mg oral once daily, day 1, serum): 1.00 (0.50-2.00) h
C24 ([1]; 60 mg oral once daily, day 5, serum concentration at 24 hours): 3.85 (66.8) ng/mL
AUC0-24 [1, 5]: 1683.67 (45.1) h·ng/mL
Cmax,ss [1, 5]: 319.71 (23.8) ng/mL
Cmin,ss [1, 5]: 3.61 (61.3) ng/mL
T1/2 [1, 5]: 3.38 (24.2) h
Tmax ([1]; 60 mg oral once daily, day 5, serum): 0.88 (0.50-3.00) h
amount in the blood at 24 hours relative to Cmax ([1]; after the first dose, 30 or 60 mg): less than 1/20
inhibition ratio relative to similar products (PDE6): 0.30
inhibition ratio relative to similar products (PDE11): 0.49
Blood glucose: elevated: Cases, No. (healthy Chinese males; 30 mg once daily 5 days, n=10): 0 No.
Blood glucose: elevated: Participants, No. (%) (healthy Chinese males; 30 mg once daily 5 days, n=10): 0 (0) No. (%)
Fatigue: Cases, No. (healthy Chinese males; 30 mg once daily 5 days, n=10): 0 No.
Fatigue: Participants, No. (%) (healthy Chinese males; 30 mg once daily 5 days, n=10): 0 (0) No. (%)
Head discomfort: Cases, No. (healthy Chinese males; 30 mg once daily 5 days, n=10): 0 No.
Head discomfort: Participants, No. (%) (healthy Chinese males; 30 mg once daily 5 days, n=10): 0 (0) No. (%)
Lymphocyte count: decreased: Cases, No. (healthy Chinese males; 30 mg once daily 5 days, n=10): 0 No.
Lymphocyte count: decreased: Participants, No. (%) (healthy Chinese males; 30 mg once daily 5 days, n=10): 0 (0) No. (%)
Lymphocyte percentage: decreased: Cases, No. (healthy Chinese males; 30 mg once daily 5 days, n=10): 0 No.
Lymphocyte percentage: decreased: Participants, No. (%) (healthy Chinese males; 30 mg once daily 5 days, n=10): 0 (0) No. (%)
Myalgia: Cases, No. (healthy Chinese males; 30 mg once daily 5 days, n=10): 0 No.
Myalgia: Participants, No. (%) (healthy Chinese males; 30 mg once daily 5 days, n=10): 0 (0) No. (%)
Chest discomfort: Cases, No. (healthy Chinese males; [6]): 1^a No.
Chest discomfort: Participants, No. (%) (healthy Chinese males; [6]): 1 (10.0)^a No. (%)
Vomiting: Cases, No. (healthy Chinese males; [6]): 1^a No.
Vomiting: Participants, No. (%) (healthy Chinese males; [6]): 1 (10.0)^a No. (%)
Chest discomfort: Cases, No. (healthy Chinese males; 60 mg once daily 5 days, n=10): 0 No.
Chest discomfort: Participants, No. (%) (healthy Chinese males; 60 mg once daily 5 days, n=10): 0 (0) No. (%)
Influenza-like illness: Cases, No. (healthy Chinese males; 60 mg once daily 5 days, n=10): 1 No.
Influenza-like illness: Participants, No. (%) (healthy Chinese males; 60 mg once daily 5 days, n=10): 1 (10.0) No. (%)
Vomiting: Cases, No. (healthy Chinese males; 60 mg once daily 5 days, n=10): 0 No.
Vomiting: Participants, No. (%) (healthy Chinese males; 60 mg once daily 5 days, n=10): 0 (0) No. (%)
Blood glucose: elevated: Cases, No. (healthy Chinese males; [7]): 1^a No.
Blood glucose: elevated: Participants, No. (%) (healthy Chinese males; [7]): 1 (10.0)^a No. (%)
Fatigue: Cases, No. (healthy Chinese males; [7]): 2^a No.
Head discomfort: Cases, No. (healthy Chinese males; [7]): 1^a No.
Head discomfort: Participants, No. (%) (healthy Chinese males; [7]): 1 (10.0)^a No. (%)
Lymphocyte count: decreased: Cases, No. (healthy Chinese males; [7]): 1^a No.
Lymphocyte count: decreased: Participants, No. (%) (healthy Chinese males; [7]): 1 (10.0)^a No. (%)
Lymphocyte percentage: decreased: Cases, No. (healthy Chinese males; [7]): 1^a No.
Lymphocyte percentage: decreased: Participants, No. (%) (healthy Chinese males; [7]): 1 (10.0)^a No. (%)
fatalities or serious AEs (healthy Chinese males; [8]): no fatalities or serious AEs
impact on heart rate, blood pressure, or visual function (healthy Chinese males; [8]): no clinically significant impact
severity of observed AEs (healthy Chinese males; [8]): mild to moderate
instances of AEs assessed by the investigator to be linked to the study drug (healthy Chinese males; both dose groups, 20 participants): 26
creatine kinase compared with baseline (healthy Chinese males; day 4): failed to reveal any noteworthy deviations
involvement of CYP2C9 in the metabolism (CYP2C9): involvement
inhibition ratio relative to similar products (PDE9): 0.06
inhibition ratio relative to similar products (PDE3): 0.75
